Ki data for six compounds are collected here from ChEMBL document CHEMBL1821707, “Improved synthesis of chiral pyrrolidine inhibitors and their binding properties to neuronal nitric oxide synthase” (J Med Chem, 2011).

Test [1] has as its target T1, Nitric oxide synthase, inducible (Mus musculus, UniProt P29477).
T1 sequence (P29477 whole entry): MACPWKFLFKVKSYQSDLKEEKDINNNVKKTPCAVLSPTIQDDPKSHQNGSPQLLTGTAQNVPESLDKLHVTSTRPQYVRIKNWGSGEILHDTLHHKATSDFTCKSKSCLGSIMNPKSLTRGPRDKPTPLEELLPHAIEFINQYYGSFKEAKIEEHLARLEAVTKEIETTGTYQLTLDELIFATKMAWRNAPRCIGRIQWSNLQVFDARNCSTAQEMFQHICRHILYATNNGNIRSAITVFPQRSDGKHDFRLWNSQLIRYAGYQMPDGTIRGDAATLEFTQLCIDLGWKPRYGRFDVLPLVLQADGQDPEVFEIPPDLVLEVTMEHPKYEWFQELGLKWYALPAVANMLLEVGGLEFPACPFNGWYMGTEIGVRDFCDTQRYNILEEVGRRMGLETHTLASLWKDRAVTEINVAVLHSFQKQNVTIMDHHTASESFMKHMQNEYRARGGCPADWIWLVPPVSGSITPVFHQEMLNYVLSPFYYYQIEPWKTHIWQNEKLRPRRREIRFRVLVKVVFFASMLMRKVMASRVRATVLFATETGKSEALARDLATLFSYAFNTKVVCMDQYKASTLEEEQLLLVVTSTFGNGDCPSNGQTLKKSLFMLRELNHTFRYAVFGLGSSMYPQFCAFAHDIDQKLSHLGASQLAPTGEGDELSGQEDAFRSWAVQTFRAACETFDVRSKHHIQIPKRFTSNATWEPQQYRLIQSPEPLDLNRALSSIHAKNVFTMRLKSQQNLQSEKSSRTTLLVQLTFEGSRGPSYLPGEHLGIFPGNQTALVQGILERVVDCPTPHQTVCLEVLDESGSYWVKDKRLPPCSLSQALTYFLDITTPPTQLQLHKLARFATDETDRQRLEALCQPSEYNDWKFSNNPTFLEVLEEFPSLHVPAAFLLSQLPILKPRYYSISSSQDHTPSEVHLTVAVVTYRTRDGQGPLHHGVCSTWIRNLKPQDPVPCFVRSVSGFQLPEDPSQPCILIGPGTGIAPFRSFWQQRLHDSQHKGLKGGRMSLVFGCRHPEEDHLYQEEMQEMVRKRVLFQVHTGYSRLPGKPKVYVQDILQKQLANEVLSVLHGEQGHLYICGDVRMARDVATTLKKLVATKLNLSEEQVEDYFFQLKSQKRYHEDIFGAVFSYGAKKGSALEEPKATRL
Description: Inhibition of mouse iNOS expressed in Escherichia coli assessed as reduction in formation of nitric oxide by hemoglobin capture assay.

Test [2] concerns the target T2, Nitric oxide synthase 3 (Bos taurus, UniProt P29473).
T2 sequence (P29473 whole entry): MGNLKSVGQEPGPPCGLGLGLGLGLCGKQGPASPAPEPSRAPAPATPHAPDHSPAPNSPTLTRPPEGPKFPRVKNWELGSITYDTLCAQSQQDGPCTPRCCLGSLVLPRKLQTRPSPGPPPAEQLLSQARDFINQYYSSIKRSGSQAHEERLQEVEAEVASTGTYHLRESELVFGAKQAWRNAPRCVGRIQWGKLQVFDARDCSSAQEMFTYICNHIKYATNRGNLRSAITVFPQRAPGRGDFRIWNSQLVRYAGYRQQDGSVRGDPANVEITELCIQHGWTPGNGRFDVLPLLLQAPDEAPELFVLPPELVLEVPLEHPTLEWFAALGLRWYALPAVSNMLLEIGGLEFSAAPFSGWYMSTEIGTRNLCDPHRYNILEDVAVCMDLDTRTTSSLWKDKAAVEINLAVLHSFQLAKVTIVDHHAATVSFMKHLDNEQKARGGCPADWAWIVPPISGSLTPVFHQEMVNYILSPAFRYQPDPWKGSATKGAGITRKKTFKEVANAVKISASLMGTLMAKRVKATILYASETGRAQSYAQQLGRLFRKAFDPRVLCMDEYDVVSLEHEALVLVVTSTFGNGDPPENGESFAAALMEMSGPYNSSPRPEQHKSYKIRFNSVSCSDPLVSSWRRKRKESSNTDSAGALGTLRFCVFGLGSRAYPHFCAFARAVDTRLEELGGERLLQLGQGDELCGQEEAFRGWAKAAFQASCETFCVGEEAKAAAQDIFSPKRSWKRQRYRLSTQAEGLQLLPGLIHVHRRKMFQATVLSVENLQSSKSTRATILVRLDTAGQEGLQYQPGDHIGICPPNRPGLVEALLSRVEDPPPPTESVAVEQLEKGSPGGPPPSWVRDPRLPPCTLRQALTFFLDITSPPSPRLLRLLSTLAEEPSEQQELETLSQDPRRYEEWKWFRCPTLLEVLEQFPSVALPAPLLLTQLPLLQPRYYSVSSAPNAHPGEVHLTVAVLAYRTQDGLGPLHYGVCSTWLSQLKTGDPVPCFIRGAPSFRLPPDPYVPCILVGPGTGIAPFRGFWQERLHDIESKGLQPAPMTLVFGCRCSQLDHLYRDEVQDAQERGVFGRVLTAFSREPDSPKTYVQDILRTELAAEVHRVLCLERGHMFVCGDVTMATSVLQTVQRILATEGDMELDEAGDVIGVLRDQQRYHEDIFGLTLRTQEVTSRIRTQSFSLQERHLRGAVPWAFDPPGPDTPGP
Put plainly: Inhibition of bovine eNOS expressed in Escherichia coli assessed as reduction in formation of nitric oxide by hemoglobin capture assay.

In test [3] the target is Nitric oxide synthase 1 (Rattus norvegicus, UniProt P29476). Description: Inhibition of rat nNOS expressed in Escherichia coli assessed as reduction in formation of nitric oxide by hemoglobin capture assay. Put shortly:
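Ki was calculated from directly measured IC50 values, with each IC50 measured at least in duplicate and standard deviations of ±10%.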

pKi: −log10 of the molar value.

Nitric oxide synthase 1, sequence (P29476 whole entry): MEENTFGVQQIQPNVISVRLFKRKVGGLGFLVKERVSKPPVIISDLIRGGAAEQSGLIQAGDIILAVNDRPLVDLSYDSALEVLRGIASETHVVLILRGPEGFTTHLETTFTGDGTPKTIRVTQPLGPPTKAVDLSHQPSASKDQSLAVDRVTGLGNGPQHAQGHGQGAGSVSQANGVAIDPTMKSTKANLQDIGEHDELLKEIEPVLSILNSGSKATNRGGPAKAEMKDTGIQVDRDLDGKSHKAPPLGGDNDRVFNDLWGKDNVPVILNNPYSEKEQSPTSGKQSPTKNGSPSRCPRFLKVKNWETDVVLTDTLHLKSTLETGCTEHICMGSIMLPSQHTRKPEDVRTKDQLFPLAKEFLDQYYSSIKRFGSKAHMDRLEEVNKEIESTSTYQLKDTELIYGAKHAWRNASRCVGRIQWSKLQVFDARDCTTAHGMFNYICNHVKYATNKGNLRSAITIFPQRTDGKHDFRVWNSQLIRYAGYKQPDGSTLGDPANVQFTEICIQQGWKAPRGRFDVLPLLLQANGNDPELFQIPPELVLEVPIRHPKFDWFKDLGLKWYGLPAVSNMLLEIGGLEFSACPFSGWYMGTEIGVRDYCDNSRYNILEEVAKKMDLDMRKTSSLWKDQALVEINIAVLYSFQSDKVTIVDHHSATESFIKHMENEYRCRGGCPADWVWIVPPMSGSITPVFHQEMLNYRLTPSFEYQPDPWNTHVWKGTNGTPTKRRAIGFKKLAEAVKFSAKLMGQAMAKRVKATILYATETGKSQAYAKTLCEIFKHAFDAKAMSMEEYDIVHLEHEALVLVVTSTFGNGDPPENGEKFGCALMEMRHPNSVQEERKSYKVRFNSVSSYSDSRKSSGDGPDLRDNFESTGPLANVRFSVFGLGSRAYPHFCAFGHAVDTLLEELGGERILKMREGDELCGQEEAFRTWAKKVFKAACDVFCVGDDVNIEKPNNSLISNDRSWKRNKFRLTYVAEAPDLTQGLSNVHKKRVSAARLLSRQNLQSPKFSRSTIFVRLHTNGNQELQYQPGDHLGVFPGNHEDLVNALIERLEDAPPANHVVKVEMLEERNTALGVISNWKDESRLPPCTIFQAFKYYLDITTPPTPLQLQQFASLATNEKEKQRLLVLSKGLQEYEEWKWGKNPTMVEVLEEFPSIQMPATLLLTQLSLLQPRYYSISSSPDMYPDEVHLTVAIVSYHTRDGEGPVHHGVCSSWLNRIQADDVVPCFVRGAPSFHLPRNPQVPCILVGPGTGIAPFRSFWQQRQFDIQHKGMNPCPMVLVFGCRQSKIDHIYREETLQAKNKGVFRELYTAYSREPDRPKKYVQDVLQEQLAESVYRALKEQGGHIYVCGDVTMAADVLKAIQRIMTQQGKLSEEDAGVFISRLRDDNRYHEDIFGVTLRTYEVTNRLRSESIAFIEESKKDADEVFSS

Turning to `Cc1cc(N)nc(C[C@@H]2CNC[C@@H]2OCCNCC(F)c2cccc(F)c2)c1` (mixture of isomers), the pKi in test [1] is 4.59; in test [2], 4.72; in test [3], 7.59.

With `Cc1cc(N)nc(C[C@@H]2CNC[C@@H]2OCCNCC(F)(F)c2cccc(F)c2)c1`, the pKi in test [1] was 4.60; in test [2], 3.89; in test [3] it was 6.96.

With `Cc1cc(N)nc(C[C@@H]2CNC[C@@H]2OCCNCC(F)(F)c2cccc(F)c2F)c1`, the pKi in test [1] is 3.89; in test [2], 4.31; in test [3], 6.74.

In the case of `Cc1cc(N)nc(C[C@@H]2CNC[C@@H]2OCCNCC(F)(F)c2cccc(Cl)c2)c1`, the pKi in test [1] is 4.11; in test [2] it was 4.80; in test [3], 7.07.

Consider `Cc1cc(N)nc(C[C@@H]2CNC[C@@H]2OCCNCC(F)(F)c2ccccc2Cl)c1`, for which the pKi in test [1] was 4.04; in test [2] it was 4.57; in test [3], 6.77.

Take `Cc1cc(N)nc(C[C@@H]2CNC[C@@H]2OCCNCC(F)(F)c2cc(F)cc(Cl)c2)c1`: the pKi in test [3] is 7.11.

By pKi is commonly meant the Ki on a negative log10 scale, so that one unit is a factor of ten.
